From PMC3990230 (Journal of medicinal chemistry, 2010)

Assays:
[1] = molecular target: T1, recombinant IKKβ (Homo sapiens, UniProt O14920); assay: In vitro IKK assay: 32P incorporation into GST-IκB; type: biochemical; conditions: 30 min at 30°C
T1 sequence (O14920 1-756): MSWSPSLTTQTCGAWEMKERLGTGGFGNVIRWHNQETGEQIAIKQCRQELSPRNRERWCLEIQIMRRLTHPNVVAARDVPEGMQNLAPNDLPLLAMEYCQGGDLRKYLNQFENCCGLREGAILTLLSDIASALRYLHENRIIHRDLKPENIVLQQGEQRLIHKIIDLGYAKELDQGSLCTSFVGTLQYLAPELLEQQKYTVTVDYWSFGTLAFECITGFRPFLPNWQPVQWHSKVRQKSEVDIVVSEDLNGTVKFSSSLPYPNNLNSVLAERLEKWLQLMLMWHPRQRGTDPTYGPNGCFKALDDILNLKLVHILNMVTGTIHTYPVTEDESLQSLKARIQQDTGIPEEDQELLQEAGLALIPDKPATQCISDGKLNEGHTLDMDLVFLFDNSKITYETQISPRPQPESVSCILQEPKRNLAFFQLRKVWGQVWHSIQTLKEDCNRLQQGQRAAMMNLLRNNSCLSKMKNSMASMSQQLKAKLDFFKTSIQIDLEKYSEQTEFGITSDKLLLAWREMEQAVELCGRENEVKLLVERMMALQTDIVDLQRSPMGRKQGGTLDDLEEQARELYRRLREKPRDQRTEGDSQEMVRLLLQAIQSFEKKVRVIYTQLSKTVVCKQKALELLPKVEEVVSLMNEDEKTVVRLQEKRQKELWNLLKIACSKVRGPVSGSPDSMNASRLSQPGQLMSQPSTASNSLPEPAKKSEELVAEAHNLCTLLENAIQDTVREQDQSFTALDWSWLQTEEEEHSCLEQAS
Procedure, shortened: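 Activated recombinant IKKβ (40 ng) in MOPS buffer (pH 7.0) preincubated with test compound for 30 min at room temperature. Mg-ATP mix (100 μM ATP), purified GST-IκBα (5 μg) and [γ-32P]ATP (0.5 μCi) added, then 30 min at 30°C. Reaction stopped by boiling in SDS sample buffer. Samples run on 12.5% SDS-PAGE with Coomassie staining. Read by autoradiography and scintillation counting of excised bands. Controls lacked enzyme or compound.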

[2] = system: IKK; type: cell-based, Human; conditions: A549 cells, TNFα induced, Western blot
Procedure, shortened: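 A549 cells were pretreated with test compound at varying concentrations (4 hr), then stimulated with TNFα. Phosphorylation read-out: lysates taken at 7 min, probed anti-pS32-IκB, stripped and re-probed for total IκB. Stability read-out: TNFα 10 ng/ml for 20 min, total IκB only. NP-40 lysis (pH 7.4, phosphatase/protease inhibitors), 12.5% SDS-PAGE, nitrocellulose, 5% milk/TBS-T block, primary antibody ≥2 hr.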

[3] = system: A549 cells; assay: Clonogenic assay; type: cell-based, Human; conditions: 9 day incubation
Procedure, shortened: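 A549 cells seeded at 200 cells/well and incubated overnight, then exposed to test compound or DMSO vehicle. Medium and compound replaced every 3 days, for 9 days in total. Cells fixed in 10% TCA for 30 min at 4°C, water-washed, SRB-stained and rinsed with 1% acetic acid. Plates scanned, colonies counted and normalized to DMSO control.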

[4] = system: NF-κB; assay: NF-κB translocation assay; type: cell-based, Human; conditions: A549 cells, TNFα induced

| Molecule | effect on IKKβ catalyzed incorporation of 32P into GST-IκB (in words) [1] | block of IκB phosphorylation and degradation (in words) [2] | concentration with detectable inhibition of colony forming activity [3] [µM] | fold greater potency than curcumin in blocking nuclear localization of NF-κB [4] |
| --- | --- | --- | --- | --- |
| 5-hydroxy-1, 7-bis(4-hydroxy-3-methoxyphenyl)hepta-1, 4, 6-trien-3-one [Curcumin, reference compound] | no obvious effect | block IκB phosphorylation and degradation when high concentrations were used | 4 |  |
| COc1cc(C=C(C(=O)/C=C/c2ccc(OC)c(OC)c2)C(=O)/C=C/c2ccc(OC)c(OC)c2)ccc1O [Compound 17, (1E,6E)-1,7-bis(3,4-dimethoxyphenyl)-4-(4-hydroxy-3-methoxybenzylidene)hepta-1,6-diene-3,5-dione] | dose-dependent inhibition of IKKβ | potently block the IκB phosphorylation and degradation in a lower concentration |  | more than 10 fold |
| COc1ccc(/C=C/C(=O)C(=Cc2ccc(F)cc2)C(=O)/C=C/c2ccc(OC)c(OC)c2)cc1OC [Compound 21, (1E,6E)-1,7-bis(3,4-dimethoxyphenyl)-4-(4-fluorobenzylidene)hepta-1,6-diene-3,5-dione] | dose-dependent inhibition of IKKβ | potently block the IκB phosphorylation and degradation in a lower concentration |  | more than 10 fold |
| COc1cc(/C=C/C(=O)C(=Cc2cccc(OC)c2OC)C(=O)/C=C/c2ccc(O)c(OC)c2)ccc1O [Compound 35, (1E,6E)-4-(2,3-dimethoxybenzylidene)-1,7-bis(4-hydroxy-3-methoxyphenyl)hepta-1,6-diene-3,5-dione] | dose-dependent inhibition of IKKβ | potently block the IκB phosphorylation and degradation in a lower concentration |  |  |
